ChEMBL document CHEMBL1127424, “7-azetidinylquinolones as antibacterial agents. 2. Synthesis and biological activity of 7-(2,3-disubstituted-1-azetidinyl)-4-oxoquinoline- and -1,8-naphthyridine-3-carboxylic acids. Properties and structure-activity relationships of quinolones with an azetidine moiety” (J Med Chem, 1994)
≈ marks a conversion by molar mass, not a printed value.

Tests used:
[1] = Measured ionization constant (pKa); assay type: physicochemical; conditions: read-out: pKa1
In short: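 Spectrophotometric titration at 20 ± 1 °C, 0.1 M ionic strength, pH varied with H2SO4 or NaOH made up in the compound stock. Absorbance followed at compound-specific wavelengths chosen from 200–400 nm scans. pKa1 and pKa2 taken as the inflection points of the two-step absorbance vs pH curve.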

[2] = HPLC capacity factor (k'); assay type: ADME
In short: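 Ion-pair reversed-phase HPLC on ODS-2 (10 μm) at 45 °C. Mobile phase: 10 mM sodium heptanesulfonate plus 50 mM KH2PO4 (pH 3.5)–methanol 45:55, 1 mL/min. Samples at 100 μg/mL in DMF, injected in duplicate, UV 280 nm. k' = (tR − t0)/t0.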

[3] = system: Bacillus cereus; assay: In vitro minimum inhibitory concentration for Bacillus cereus ATCC 11778; assay type: functional
In short: (§1)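 Serial 2-fold agar dilution in Mueller Hinton medium, run alongside a reference quinolone. Inoculum adjusted to 10⁸ cfu/mL; compound range 0.007–16 μg/mL.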

[4] = system: Bacillus subtilis; assay: In vitro minimum inhibitory concentration for Bacillus subtilis ATCC 6633; assay type: functional; in short: as §1
[5] = system: Escherichia coli; assay: In vitro minimum inhibitory concentration for Escherichia coli ATCC 10799; assay type: functional; in short: as §1
[6] = system: Enterobacter cloacae; assay: In vitro minimum inhibitory concentration for Enterobacter cloacae ATCC 23355; assay type: functional
[7] = system: Klebsiella pneumoniae; assay: In vitro minimum inhibitory concentration to inhibit Klebsiella pneumoniae ATCC 10031; assay type: functional; in short: as §1
[8] = system: Morganella morganii; assay: In vitro minimum inhibitory concentration for Morganella morganii ATCC 8019; assay type: functional; in short: as §1
[9] = system: Proteus vulgaris; assay: In vitro minimum inhibitory concentration for Proteus vulgaris ATCC 8427; assay type: functional; in short: as §1
[10] = system: Staphylococcus epidermidis; assay: In vitro minimum inhibitory concentration for Staphylococcus epidermidis ATCC 155-1; assay type: functional; in short: as §1
[11] = system: Staphylococcus aureus; assay: In vitro minimum inhibitory concentration for Staphylococcus aureus ATCC 25178; assay type: functional; in short: as §1
[12] = system: Enterococcus faecalis; assay: In vitro minimum inhibitory concentration for Streptococcus faecalis ATCC 10541; assay type: functional; in short: as §1
[13] = system: Pseudomonas aeruginosa; assay: In vitro minimum inhibitory concentration for Pseudomonas aeruginosa ATCC 10145; assay type: functional; in short: as §1
[14] = AUC (0-4 hr) ug/ml/h; assay type: ADME, cell-free; set-up: time < 4 hr; concentration or dose not given beside the values; conditions: plasma
In short: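 Mice dosed once orally at 50 mg/kg; blood taken from groups of six mice at 0.5, 1, 2 and 4 h. Serum drug assayed by disk agar diffusion bioassay (Bacillus subtilis ATCC 6633 on Seed Agar, 37 °C, 18 h), giving total activity.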

[15] = Solubility (buffer pH 7.4); assay type: physicochemical; conditions: read-out: S
In short: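 Excess solid shaken in 0.05 M phosphate buffer pH 7.4 for 24 h at 25 °C. Suspension filtered through 0.22 μm, discarding the first portion. Filtrate diluted in 0.1 N HCl or 0.1 N NaOH and read by UV at the compound's absorbance maximum.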

[16] = system: Mus musculus; assay: Evaluation of efficacy on systemic infections Escherichia coli HM-42, after oral administration in mice; assay type: functional
In short: (§2)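 Single oral dose given immediately after infection, one of four doses per group, chosen from in vitro activity. Survival scored after one week. ED50 (total mg/kg protecting 50%) interpolated from survival rates.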

[17] = system: Mus musculus; assay: Evaluation of efficacy on systemic infections Pseudomonas aeruginosa HS-116, after oral administration in mice; assay type: functional; in short: as §2
[18] = system: Mus musculus; assay: Evaluation of efficacy on systemic infections Staphylococcus aureus HS-93, after oral administration in mice; assay type: functional; in short: as §2

Row | SMILES | pKa [1] | Log k' [2] | MIC [3] | MIC [4] | MIC [5] | MIC [6] | MIC [7] | MIC [8] | MIC [9] | MIC [10] | MIC [11] | MIC [12] | MIC [13] | AUC [14] | solubility [15] | ED50 [16] | ED50 [17] | ED50 [18]
1 | Nc1c(F)c(N2CC(N)C2)c(F)c2c1c(=O)c(C(=O)O)cn2C1CC1 | 6.65 | -0.0505 |  |  |  |  |  |  |  |  |  |  |  |  |  |  |  | 
2 | CC[C@H]1[C@@H](O)CN1c1cc2c(cc1F)c(=O)c(C(=O)O)cn2C1CC1 |  | 0.529 | 1 µg/mL (≈ 2.89 µM) | 0.06 µg/mL (≈ 0.173 µM) | 2 µg/mL (≈ 5.77 µM) | 0.5 µg/mL (≈ 1.44 µM) | 0.5 µg/mL (≈ 1.44 µM) | 1 µg/mL (≈ 2.89 µM) | 0.5 µg/mL (≈ 1.44 µM) | 0.5 µg/mL (≈ 1.44 µM) | 1 µg/mL (≈ 2.89 µM) | 8 µg/mL (≈ 23.1 µM) | 8 µg/mL (≈ 23.1 µM) |  |  |  |  | 
3 | C[C@H]1N(c2c(F)cc3c(=O)c(C(=O)O)cn(C4CC4)c3c2F)C[C@]1(C)N |  | 0.1312 | 0.25 µg/mL (≈ 0.688 µM) | 0.06 µg/mL (≈ 0.165 µM) | 0.12 µg/mL (≈ 0.33 µM) | 0.06 µg/mL (≈ 0.165 µM) | 0.03 µg/mL (≈ 0.0826 µM) | 0.12 µg/mL (≈ 0.33 µM) | 0.5 µg/mL (≈ 1.38 µM) | 0.12 µg/mL (≈ 0.33 µM) | 0.25 µg/mL (≈ 0.688 µM) | 1 µg/mL (≈ 2.75 µM) | 2 µg/mL (≈ 5.5 µM) | 20600 ng·h/mL | 3.3 µg/mL (≈ 9.08 µM) |  |  | 
4 | CCn1cc(C(=O)O)c(=O)c2cc(F)c(N3C[C@@H](N)[C@@H]3C)cc21 |  | -0.0915 | 1 µg/mL (≈ 3.13 µM) | 0.12 µg/mL (≈ 0.376 µM) | 0.25 µg/mL (≈ 0.783 µM) | 0.12 µg/mL (≈ 0.376 µM) | 0.06 µg/mL (≈ 0.188 µM) | 0.25 µg/mL (≈ 0.783 µM) | 1 µg/mL (≈ 3.13 µM) | 0.25 µg/mL (≈ 0.783 µM) | 1 µg/mL (≈ 3.13 µM) | 2 µg/mL (≈ 6.26 µM) | 2 µg/mL (≈ 6.26 µM) |  |  |  |  | 
5 | NC1CN(c2cc3c(cc2F)c(=O)c(C(=O)O)cn3C2CC2)C1 | 6.49 | -0.0607 |  |  |  |  |  |  |  |  |  |  |  |  |  |  |  | 
6 | CC[C@H]1[C@@H](N)CN1c1c(F)cc2c(=O)c(C(=O)O)cn(C3CC3)c2c1F |  | 0.1399 | 0.12 µg/mL (≈ 0.33 µM) | 0.015 µg/mL (≈ 0.0413 µM) | 0.12 µg/mL (≈ 0.33 µM) | 0.12 µg/mL (≈ 0.33 µM) | 0.015 µg/mL (≈ 0.0413 µM) | 0.12 µg/mL (≈ 0.33 µM) | 0.25 µg/mL (≈ 0.688 µM) | 0.12 µg/mL (≈ 0.33 µM) | 0.12 µg/mL (≈ 0.33 µM) | 2 µg/mL (≈ 5.5 µM) | 2 µg/mL (≈ 5.5 µM) | 14700 ng·h/mL | 55.9 µg/mL (≈ 154 µM) |  |  | 
7 | C[C@H]1[C@H](N)CN1c1c(F)cc2c(=O)c(C(=O)O)cn(C(C)(C)C)c2c1F |  | 0.262 | 0.25 µg/mL (≈ 0.684 µM) | 0.06 µg/mL (≈ 0.164 µM) | 0.25 µg/mL (≈ 0.684 µM) | 0.25 µg/mL (≈ 0.684 µM) | 0.06 µg/mL (≈ 0.164 µM) | 0.25 µg/mL (≈ 0.684 µM) | 0.25 µg/mL (≈ 0.684 µM) | 0.25 µg/mL (≈ 0.684 µM) | 0.25 µg/mL (≈ 0.684 µM) | 0.5 µg/mL (≈ 1.37 µM) | 2 µg/mL (≈ 5.47 µM) |  |  |  |  | 
8 | C[C@H]1[C@@H](O)CN1c1cc2c(cc1F)c(=O)c(C(=O)O)cn2C1CC1 |  | 0.3299 | 0.25 µg/mL (≈ 0.752 µM) | 0.015 µg/mL (≈ 0.0451 µM) | 0.5 µg/mL (≈ 1.5 µM) | 0.25 µg/mL (≈ 0.752 µM) | 0.25 µg/mL (≈ 0.752 µM) | 0.5 µg/mL (≈ 1.5 µM) | 0.25 µg/mL (≈ 0.752 µM) | 0.25 µg/mL (≈ 0.752 µM) | 0.25 µg/mL (≈ 0.752 µM) | 2 µg/mL (≈ 6.02 µM) | 4 µg/mL (≈ 12 µM) |  |  |  |  | 
9 | NC1CN(c2c(F)cc3c(=O)c(C(=O)O)cn(C4CC4)c3c2Cl)C1 | 5.96 | -0.0264 |  |  |  |  |  |  |  |  |  |  |  |  |  |  |  | 
10 | CC[C@H]1[C@@H](N)CN1c1cc2c(cc1F)c(=O)c(C(=O)O)cn2C1CC1 |  | 0.1708 | 0.25 µg/mL (≈ 0.724 µM) | 0.015 µg/mL (≈ 0.0434 µM) | 0.12 µg/mL (≈ 0.347 µM) | 0.12 µg/mL (≈ 0.347 µM) | 0.015 µg/mL (≈ 0.0434 µM) | 0.25 µg/mL (≈ 0.724 µM) | 0.25 µg/mL (≈ 0.724 µM) | 0.25 µg/mL (≈ 0.724 µM) | 0.25 µg/mL (≈ 0.724 µM) | 4 µg/mL (≈ 11.6 µM) | 2 µg/mL (≈ 5.79 µM) | 3600 ng·h/mL | 42.2 µg/mL (≈ 122 µM) |  |  | 
11 | C[C@H]1[C@H](N)CN1c1nc2c(cc1F)c(=O)c(C(=O)O)cn2-c1ccc(F)cc1 |  | 0.0681 | 0.25 µg/mL (≈ 0.647 µM) | 0.06 µg/mL (≈ 0.155 µM) | 0.12 µg/mL (≈ 0.311 µM) | 0.12 µg/mL (≈ 0.311 µM) | 0.06 µg/mL (≈ 0.155 µM) | 0.25 µg/mL (≈ 0.647 µM) | 2 µg/mL (≈ 5.18 µM) | 0.25 µg/mL (≈ 0.647 µM) | 0.25 µg/mL (≈ 0.647 µM) | 4 µg/mL (≈ 10.4 µM) | 2 µg/mL (≈ 5.18 µM) |  |  | 3.1 mg/kg | > 400 mg/kg | 11.9 mg/kg
12 | C[C@@H]1[C@@H](O)CN1c1c(F)cc2c(=O)c(C(=O)O)cn(C3CC3)c2c1F |  | 0.518 | 0.06 µg/mL (≈ 0.171 µM) | 0.015 µg/mL (≈ 0.0428 µM) | 0.25 µg/mL (≈ 0.714 µM) | 0.12 µg/mL (≈ 0.343 µM) | 0.015 µg/mL (≈ 0.0428 µM) | 0.25 µg/mL (≈ 0.714 µM) | 0.12 µg/mL (≈ 0.343 µM) | 0.06 µg/mL (≈ 0.171 µM) | 0.12 µg/mL (≈ 0.343 µM) | 1 µg/mL (≈ 2.85 µM) | 2 µg/mL (≈ 5.71 µM) |  |  |  |  | 
